The subject of assay [1] is Huh-7. Kind of assay: Effective concentration required to inhibit replication of subgenomic HCV RNA in HUH-7 cells. Type of assay: functional, cell-based. To be noted: Homo sapiens. The essentials:
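Subgenomic HCV replicon in HUH-7 cells, run in medium with 10% fetal calf serum (a modification of Bartenschlager's method). EC50 was determined only for compounds giving >50% inhibition in an initial screen at a fixed 5 μM. Values are the arithmetic mean ± half-range or standard error of at least two independent determinations, or from a single experiment where noted.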

Assay [2] deals with RNA-directed RNA polymerase (Hepacivirus hominis, UniProt O39930). The assay can be described thus: Inhibitory activity against by hepatitis C virus NS5B polymerase. The essentials:
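Purified ΔC55 NS5B polymerase assayed with heterogenic template RNA. IC50 values come from a single experiment or are arithmetic means of multiple experiments, as footnoted; some were measured in duplicate.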

Chain of RNA-directed RNA polymerase (O39930 whole entry): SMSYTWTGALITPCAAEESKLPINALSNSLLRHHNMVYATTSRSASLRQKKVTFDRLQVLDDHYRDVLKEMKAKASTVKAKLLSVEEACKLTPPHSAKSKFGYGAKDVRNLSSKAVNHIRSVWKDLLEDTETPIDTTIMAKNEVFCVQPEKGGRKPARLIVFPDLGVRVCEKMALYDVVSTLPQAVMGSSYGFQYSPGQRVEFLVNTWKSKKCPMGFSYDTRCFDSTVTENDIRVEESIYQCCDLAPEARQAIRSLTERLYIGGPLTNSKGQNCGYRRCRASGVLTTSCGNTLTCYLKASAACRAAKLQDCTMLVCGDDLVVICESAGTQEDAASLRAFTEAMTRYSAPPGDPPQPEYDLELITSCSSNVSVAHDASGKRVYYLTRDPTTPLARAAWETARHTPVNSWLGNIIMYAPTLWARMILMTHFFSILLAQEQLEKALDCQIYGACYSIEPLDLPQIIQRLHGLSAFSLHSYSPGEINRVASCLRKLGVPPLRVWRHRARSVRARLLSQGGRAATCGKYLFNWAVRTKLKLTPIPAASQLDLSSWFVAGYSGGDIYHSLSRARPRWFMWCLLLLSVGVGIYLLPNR

For `CN(C)C1CCN(C(=O)Cn2c(-c3ccccc3)c(C3CCCCC3)c3ccc(C(=O)O)cc32)C1` (stereo unspecified), the EC50 (commonly the concentration needed to bring the measured effect to its halfway point) in assay [1] turned out to be 700 nM. In assay [2], the midpoint of inhibition, the IC50, lay at 71 nM.
For `CN1CCN(C(=O)Cn2c(-c3ccccc3)c(C3CCCCC3)c3ccc(C(=O)O)cc32)CC1`, in that order: 500 nM and 39 nM.
For `CN1CCN(C(=O)Cn2c(-c3ccc(Cl)cc3)c(C3CCCCC3)c3ccc(C(=O)O)cc32)CC1`, in that order: 300 nM and 12 nM.
For `O=C(O)c1ccc2c(c1)c(C1CCCCC1)c(-c1ccccc1)n2CC(=O)N1CCS(=O)(=O)CC1`, the 50% effective concentration (EC50) in assay [1] was more than 5000 nM.
In assay [1], `CC(C)N(C)C(=O)Cn1c(-c2ccc(Cl)cc2)c(C2CCCCC2)c2ccc(C(=O)O)cc21` displayed an EC50 of 900 nM. In addition, in assay [2], 11 nM corresponded to half-maximal inhibition (IC50).
For `CN(C)C(=O)CN(C)C(=O)Cn1c(-c2ccc(Cl)cc2)c(C2CCCCC2)c2ccc(C(=O)O)cc21`, in that order: 1100 nM and 17 nM.
For `CS(=O)(=O)N1CCN(C(=O)Cn2c(-c3ccc(Cl)cc3)c(C3CCCCC3)c3ccc(C(=O)O)cc32)CC1`, in that order: 500 nM and 7 nM.
Take `CCc1c(C2CCCCC2)c2ccc(C(=O)O)cc2n1CC(=O)N1CCC(N(C)C)CC1`: the IC50 (in general, the concentration that inhibits the measured activity by half) in assay [2] worked out at 283 nM.
Regarding `CN(C)C(=O)CN(C)C(=O)Cn1c(-c2ccccc2)c(C2CCCC2)c2ccc(C(=O)O)cc21`, the EC50 in assay [1] is more than 5000 nM.
With `CC(C)N(C)C(=O)Cn1c(-c2ccccc2)c(C2CCCCC2)c2ccc(C(=O)O)cc21`, the EC50 in assay [1] amounted to 1600 nM. In assay [2], this molecule came in with an IC50 of 62 nM.
`CC(C)N(C)C(=O)Cn1c(-c2ccccc2)c(C2CCCCC2)c2cc(C(=O)O)ccc21` registered an EC50 in assay [1] of more than 5000 nM.
In assay [1], `CS(=O)(=O)N1CCN(C(=O)Cn2c(-c3ccccc3)c(C3CCCCC3)c3ccc(C(=O)O)cc32)CC1` had an EC50 of 900 nM. In addition, in assay [2], the IC50 came out at 19 nM.
For `O=C(Cn1c(-c2ccc(Cl)cc2)c(C2CCCCC2)c2ccc(C(=O)O)cc21)NCC1CC1`, in that order: 1400 nM and 8 nM.
With `O=C(O)c1ccc2c(C3CCCCC3)c(-c3ccc(Cl)cc3)n(CC(=O)N3CCS(=O)(=O)CC3)c2c1`, the EC50 in assay [1] amounted to 900 nM. The half-maximal inhibitory concentration (IC50) in assay [2] was found to be 11 nM.
In the case of `O=C(Cn1c(-c2ccccc2)c(C2CCCCC2)c2ccc(C(=O)O)cc21)NCC1CC1`, in assay [1], a half-maximal response (EC50) required 1300 nM. In assay [2], this molecule showed an IC50 of 63 nM.
In turn, `CN1CCCC(CN(C)C(=O)Cn2c(-c3ccccc3)c(C3CCCCC3)c3cc(C(=O)O)ccc32)C1` (stereo unspecified) returned an EC50 in assay [1] of more than 5000 nM.
For `O=C(O)c1ccc2c(C3CCCC3)c(-c3ccccc3)n(CC(=O)N3CCS(=O)(=O)CC3)c2c1`, the EC50 in assay [1] is more than 5000 nM.
The molecule `CN(C)C(=O)CN(C)C(=O)Cn1c(-c2ccccc2)c(C2CCCCC2)c2ccc(C(=O)O)cc21` displayed an EC50 in assay [1] of 1900 nM. This molecule registered an IC50 in assay [2] of 98 nM.
Consider `CC(C)N(C)C(=O)Cn1c(-c2ccccc2)c(C2CCCC2)c2ccc(C(=O)O)cc21`, for which the EC50 in assay [1] is more than 5000 nM.
With `C#Cc1c(C2CCCCC2)c2ccc(C(=O)O)cc2n1CC(=O)N1CCC(N(C)C)CC1`, the IC50 in assay [2] was 228 nM.
In turn, `CN(C)C(=O)CN(C)C(=O)Cn1c(-c2ccccc2)c(C2CCCCC2)c2cc(C(=O)O)ccc21` yielded an EC50 in assay [1] of more than 5000 nM.
Consider `O=C(O)c1ccc2c(C3CCCCC3)c(-c3ccccc3)n(CC(=O)N3CCS(=O)(=O)CC3)c2c1`, for which the EC50 in assay [1] was determined as 1600 nM. This molecule also showed an IC50 in assay [2] of 43 nM.
In turn, `O=C(Cn1c(-c2ccccc2)c(C2CCCCC2)c2cc(C(=O)O)ccc21)NCC1CC1` showed an EC50 in assay [1] of more than 5000 nM.
On the same count and under the same terms, as for `CS(=O)(=O)N1CCN(C(=O)Cn2c(-c3ccccc3)c(C3CCCC3)c3ccc(C(=O)O)cc32)CC1`, the figure is more than 5000 nM.
Still for that read-out and setting: in the case of `CS(=O)(=O)N1CCN(C(=O)Cn2c(-c3ccccc3)c(C3CCCCC3)c3cc(C(=O)O)ccc32)CC1` it was more than 5000 nM.
Consider `O=C(Cn1c(-c2ccccc2)c(C2CCCC2)c2ccc(C(=O)O)cc21)NCC1CC1`, for which the EC50 in assay [1] is more than 5000 nM.
In turn, `CN(C)C1CCN(C(=O)Cn2c(-c3ccc(Cl)cc3)c(C3CCCCC3)c3ccc(C(=O)O)cc32)C1` (stereo unspecified) showed an EC50 in assay [1] of 200 nM. Further, the IC50 in assay [2] was determined as 13 nM.

Values taken from ChEMBL document CHEMBL1140313, “Potent inhibitors of subgenomic hepatitis C virus RNA replication through optimization of indole-N-acetamide allosteric inhibitors of the viral NS5B polymerase” (J Med Chem, 2005).
